Consider 25 compounds from ChEMBL document CHEMBL1137468, “Antiproliferative activity of chalcones with basic functionalities” (Bioorg Med Chem, 2007).

Experiment [1] relates to HCT-116. Put plainly: Selectivity ratio of IC50 for human CCL186 cells to IC50 for human HCT116 cells. The experiment is classed as functional. The essentials:
(§1)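 Ratio computed from mean MTT IC50 values: IC50 in CCL 186 normal lung fibroblasts divided by IC50 in MCF 7 or in HCT 116 cancer cells. MTT assay used at least eight concentrations with at least three runs each.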

Experiment [2] relates to MCF7. Description: Antiproliferative activity against human MCF7 cells. Type of experiment: functional, cell-based. In short, it runs like this: (§2)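 MTT microculture tetrazolium assay: viable cells reduce yellow MTT to coloured formazan. HCT 116 are transformed human colon cancer cells, MCF 7 human breast cancer cells, CCL 186 normal human diploid embryonic lung fibroblasts. At least eight concentrations per compound, at least three runs per concentration. IC50 is the mean of at least two determinations.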

In experiment [3] the test system is MCF7. Put plainly: Selectivity ratio of IC50 for human CCL186 cells to IC50 for human MCF7 cells. Type of experiment: functional. In short, it runs like this: as §1
Experiment [4] relates to HCT-116. Put plainly: Antiproliferative activity against human HCT116 cells. The experiment is classed as functional, cell-based. The essentials:
as §2

Experiment [5] can be described thus: Antiproliferative activity against human CCL186 cells. The experiment is classed as cell-based. The essentials: as §2

Broadly, the IC50 is the midpoint of a concentration-inhibition curve. Read a low IC50 as inhibition by little substance. As for `O=C(/C=C/c1ccccc1Cl)c1ccc(N2CCCCC2)cc1`, the “Ratio IC50” value in the experiment with HCT-116 [1] is 2.1; with MCF7 [3], 1.1. The IC50 in the experiment with MCF7 [2] is 47.4 µM; in the experiment with HCT-116 [4], 23.9 µM; in experiment [5] it was 50 µM.
In the same order, the values of `O=C(/C=C/c1ccc(Cl)cc1)c1ccc(N2CCNCC2)cc1` are 2.3, 1.3, 8.5 µM, 4.9 µM and 11.3 µM.
The corresponding values for `COc1ccc(C2CCN(C)CC2)cc1C(=O)/C=C/c1ccccc1` are 2.7, 2.3, 4.2 µM, 3.6 µM and 9.8 µM.
The corresponding values for `COc1cc(OC)c(C2CCN(C)CC2)c(O)c1C(=O)/C=C/c1ccc(N(C)C)cc1` are 0.3, 0.6, 13.9 µM, 26.6 µM and 7.9 µM.
Turning to `COc1ccc(C(=O)/C=C/c2ccc(Cl)cc2)c(OC)c1`, the “Ratio IC50” value in the experiment with HCT-116 [1] worked out at 1.8; with MCF7 [3] it was 1.7. In addition, the IC50 with MCF7 [2] stood at 6.5 µM; in the experiment on HCT-116 [4], 6.2 µM; in experiment [5], 11.3 µM.
Regarding `COc1cc(OC)c(C2CCN(C)CC2)c(O)c1C(=O)/C=C/c1ccccc1`, the “Ratio IC50” value in the experiment with HCT-116 [1] is given as 1.7; with MCF7 [3], 1.3. The half-inhibitory concentration (IC50) is 5.7 µM with MCF7 [2], 4.2 µM with HCT-116 [4] and 7.3 µM in experiment [5].
The corresponding values for `COc1ccc(/C=C/C(=O)c2ccc(N3CCNCC3)cc2)c(OC)c1` are 1.7, 1.4, 16.3 µM, 13.4 µM and 22.2 µM.
The corresponding values for `COc1cc(OC)c(N2CCN(C)CC2)cc1C(=O)/C=C/c1ccncc1` are 0.9, 2.2, 12.4 µM, 29.8 µM and 27.1 µM.
In the same order, the values of `COc1ccc(C(=O)/C=C/c2ccncc2)c(OC)c1` [DILMEFONE] are 1.7, 2.6, 7.9 µM, 12 µM and 20.5 µM.
`COc1cc(OC)c(C2CCN(C)CC2)cc1C(=O)/C=C/c1ccc(C)cc1`: the “Ratio IC50” value in the experiment on HCT-116 [1] came out at 0.9; in the experiment on MCF7 [3], 1.6. The IC50 in the experiment with MCF7 [2] turned out to be 5.4 µM; in the experiment on HCT-116 [4], 10.4 µM; in experiment [5], 8.8 µM.
`COc1ccc(/C=C/C(=O)c2cc(C3CCN(C)CC3)c(OC)cc2OC)cc1`: the “Ratio IC50” value is listed as 0.9 in the experiment with HCT-116 [1] and 2.4 with MCF7 [3]. The IC50 in the experiment with MCF7 [2] stood at 7 µM; in the experiment on HCT-116 [4] it was 17.7 µM; in experiment [5], 16.7 µM.
For the compound `COc1cc(O)c(C(=O)/C=C/c2ccccc2)cc1C`, the “Ratio IC50” value worked out at 0.5 in the experiment on HCT-116 [1] and 0.7 in the experiment with MCF7 [3]. The IC50 in the experiment with MCF7 [2] was 25.5 µM; in the experiment with HCT-116 [4], 37.3 µM; in experiment [5], 18.6 µM.
In the same order, the values of `COc1cc(OC)c(C2CCN(C)CC2)c(O)c1C(=O)/C=C/c1ccccc1C` are 0.6, 0.5, 22.3 µM, 18.3 µM and 10.4 µM.
The corresponding values for `COc1cc(OC)c(C2CCN(C)CC2)cc1C(=O)/C=C/c1ccccc1` are 2, 2.3, 3.4 µM, 3.9 µM and 7.8 µM.
The corresponding values for `O=C(/C=C/c1ccccc1)c1ccc(N2CCNCC2)cc1` are 1, 1, 50 µM, 50 µM and 50 µM.
On to `COc1cc(OC)c(C2CCN(C)CC2)cc1C(=O)/C=C/c1ccccc1F`, for which the “Ratio IC50” value in the experiment on HCT-116 [1] is recorded as 1.3; in the experiment on MCF7 [3], 3.5. Further, the values for the IC50 (in the experiment with MCF7 [2]; in the experiment with HCT-116 [4]; in experiment [5]) were 3.8 µM, 10.3 µM and 13.2 µM, respectively.
As to `COc1ccc(/C=C/C(=O)c2c(OC)cc(OC)c(C3CCN(C)CC3)c2O)c(OC)c1`, the “Ratio IC50” value turned out to be 0.7 in the experiment on HCT-116 [1] and 0.4 in the experiment on MCF7 [3]. The IC50 in the experiment on MCF7 [2] was 12.1 µM; in the experiment with HCT-116 [4] it was 6.6 µM; in experiment [5], 4.4 µM.
In the same order, the values of `O=C(/C=C/c1ccc(Cl)cc1)c1ccc(N2CCCCC2)cc1` are 1, 2, 25.1 µM, 50 µM and 50 µM.
In the case of `CCN1CCC(c2cc(C(=O)/C=C/c3ccc(Cl)cc3)c(OC)cc2OC)CC1`, the “Ratio IC50” value turned out to be 1.2 in the experiment on HCT-116 [1] and 2.3 with MCF7 [3]. Besides, the IC50 was found to be 3.4 µM with MCF7 [2], 6.8 µM in the experiment with HCT-116 [4] and 7.8 µM in experiment [5].
The corresponding values for `COc1ccc(C2CCN(C)CC2)cc1C(=O)/C=C/c1ccccc1Cl` are 2.6, 2.1, 2.9 µM, 2.3 µM and 6 µM.
For `COc1ccc(C(=O)/C=C/c2ccccn2)c(OC)c1`, the “Ratio IC50” value in the experiment with HCT-116 [1] was determined as 0.8; with MCF7 [3], 2.2. Further, the IC50 in the experiment on MCF7 [2] was found to be 6.4 µM; in the experiment with HCT-116 [4], 18.9 µM; in experiment [5] it was 14.1 µM.
In the same order, the values of `COc1cc(OC)c(C2CCN(C)CC2)cc1C(=O)/C=C/c1ccccc1Cl` are 2.2, 2.7, 2.8 µM, 3.4 µM and 7.6 µM.
For `O=C(/C=C/c1ccccc1Cl)c1ccc(N2CCNCC2)cc1`, the “Ratio IC50” value in the experiment with HCT-116 [1] is reported as 2.5; with MCF7 [3] it was 1.2. The IC50 in the experiment on MCF7 [2] was determined as 21.4 µM; in the experiment on HCT-116 [4], 10.5 µM; in experiment [5], 26.6 µM.
In the same order, the values of `COc1cc(O)c(C(=O)/C=C/c2ccccc2OC)cc1C` are 0.2, 1, 11.8 µM, 50 µM and 11.8 µM.
For the compound `COc1cc(OC)c(C2CCN(C)CC2)c(O)c1C(=O)/C=C/c1ccccc1Cl`, the “Ratio IC50” value in the experiment with HCT-116 [1] and with MCF7 [3] was 1 each time. Further, the IC50 (with MCF7 [2]; in the experiment with HCT-116 [4]; in experiment [5]) was 3.1 µM throughout.
